{"source": "ChEMBL document CHEMBL5661979", "about": "“Pharmacological inhibition of BMK1 suppresses tumor growth through promyelocytic leukemia protein” (Cancer Cell, 2010)", "key": {"[1]": {"target": "Cyclin-dependent kinase 12 (Homo sapiens, UniProt Q9NYV4)", "experiment": "Inhibition of CRK7 in human HeLa cells lysate at 2 uM pre incubated for 15 mins followed by ADP acyl phosphate probe addition and measured after 10 mins by LC-MS/MS analysis relative to control", "format": "subcellular", "conditions": "time 25.0 min"}, "[2]": {"target": "T1, Phosphatidylinositol 5-phosphate 4-kinase type-2 alpha (Homo sapiens, UniProt P48426)", "T1 sequence (P48426 whole entry)": "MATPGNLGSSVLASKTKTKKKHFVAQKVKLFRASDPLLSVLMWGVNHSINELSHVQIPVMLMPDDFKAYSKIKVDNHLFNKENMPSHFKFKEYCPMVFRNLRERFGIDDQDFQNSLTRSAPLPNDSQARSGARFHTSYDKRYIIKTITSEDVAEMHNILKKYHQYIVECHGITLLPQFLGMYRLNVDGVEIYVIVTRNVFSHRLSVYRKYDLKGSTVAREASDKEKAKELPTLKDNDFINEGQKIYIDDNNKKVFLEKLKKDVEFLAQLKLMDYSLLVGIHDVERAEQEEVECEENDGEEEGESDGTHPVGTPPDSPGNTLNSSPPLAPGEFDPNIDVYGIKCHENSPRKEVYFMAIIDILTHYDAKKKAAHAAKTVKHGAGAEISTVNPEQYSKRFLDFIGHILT", "experiment": "Inhibition of PIP5K2A LIP1 labeling site in human HeLa cells lysate pre incubated for 15 mins followed by ATP acyl phosphate probe addition and measured after 10 mins by LC-MS/MS analysis", "format": "subcellular"}, "[3]": {"experiment": "Inhibition of MAP3K2/3 in human HeLa cells lysate at 10 uM pre incubated for 15 mins followed by ATP acyl phosphate probe addition and measured after 10 mins by LC-MS/MS analysis relative to control", "conditions": "25 min, condition cancer"}, "[4]": {"target": "Cyclin-dependent kinase 8/19 (Homo sapiens, UniProt P49336+Q9BWU1)", "experiment": "Inhibition of CDK8/CDK11 in human HeLa cells lysate at 50 uM pre incubated for 15 mins followed by ATP acyl phosphate probe addition and measured after 10 mins by LC-MS/MS analysis relative to control", "format": "subcellular", "conditions": "time 25.0 min", "outline": "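KiNativ profiling in HeLa lysate (5 mg/mL total protein). Lysate incubated 15 min with inhibitor at 50, 10, 2, 0.8 or 0 μM. ATP or ADP acylphosphate probe then added (5 μM final) and reacted 10 min. Reaction stopped with urea and analysed by targeted MS, using up to four fragment ions per kinase peptide-probe conjugate. % inhibition taken against untreated lysate. Run in duplicate.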"}, "[5]": {"target": "IKK epsilon/TBK1 (Homo sapiens) (UniProt Q14164+Q9UHD2)", "experiment": "Inhibition of IKKE/TBK1 in human HeLa cells lysate at 2 uM pre incubated for 15 mins followed by ADP acyl phosphate probe addition and measured after 10 mins by LC-MS/MS analysis relative to control", "format": "subcellular", "conditions": "time 25.0 min"}, "[6]": {"experiment": "Inhibition of KHS1/2 in human HeLa cells lysate at 10 uM pre incubated for 15 mins followed by ATP acyl phosphate probe addition and measured after 10 mins by LC-MS/MS analysis relative to control", "conditions": "25 min, condition cancer"}, "[7]": {"target": "Serine/threonine-protein kinase SMG1 (Homo sapiens, UniProt Q96Q15)", "sequence (Q96Q15 whole entry)": "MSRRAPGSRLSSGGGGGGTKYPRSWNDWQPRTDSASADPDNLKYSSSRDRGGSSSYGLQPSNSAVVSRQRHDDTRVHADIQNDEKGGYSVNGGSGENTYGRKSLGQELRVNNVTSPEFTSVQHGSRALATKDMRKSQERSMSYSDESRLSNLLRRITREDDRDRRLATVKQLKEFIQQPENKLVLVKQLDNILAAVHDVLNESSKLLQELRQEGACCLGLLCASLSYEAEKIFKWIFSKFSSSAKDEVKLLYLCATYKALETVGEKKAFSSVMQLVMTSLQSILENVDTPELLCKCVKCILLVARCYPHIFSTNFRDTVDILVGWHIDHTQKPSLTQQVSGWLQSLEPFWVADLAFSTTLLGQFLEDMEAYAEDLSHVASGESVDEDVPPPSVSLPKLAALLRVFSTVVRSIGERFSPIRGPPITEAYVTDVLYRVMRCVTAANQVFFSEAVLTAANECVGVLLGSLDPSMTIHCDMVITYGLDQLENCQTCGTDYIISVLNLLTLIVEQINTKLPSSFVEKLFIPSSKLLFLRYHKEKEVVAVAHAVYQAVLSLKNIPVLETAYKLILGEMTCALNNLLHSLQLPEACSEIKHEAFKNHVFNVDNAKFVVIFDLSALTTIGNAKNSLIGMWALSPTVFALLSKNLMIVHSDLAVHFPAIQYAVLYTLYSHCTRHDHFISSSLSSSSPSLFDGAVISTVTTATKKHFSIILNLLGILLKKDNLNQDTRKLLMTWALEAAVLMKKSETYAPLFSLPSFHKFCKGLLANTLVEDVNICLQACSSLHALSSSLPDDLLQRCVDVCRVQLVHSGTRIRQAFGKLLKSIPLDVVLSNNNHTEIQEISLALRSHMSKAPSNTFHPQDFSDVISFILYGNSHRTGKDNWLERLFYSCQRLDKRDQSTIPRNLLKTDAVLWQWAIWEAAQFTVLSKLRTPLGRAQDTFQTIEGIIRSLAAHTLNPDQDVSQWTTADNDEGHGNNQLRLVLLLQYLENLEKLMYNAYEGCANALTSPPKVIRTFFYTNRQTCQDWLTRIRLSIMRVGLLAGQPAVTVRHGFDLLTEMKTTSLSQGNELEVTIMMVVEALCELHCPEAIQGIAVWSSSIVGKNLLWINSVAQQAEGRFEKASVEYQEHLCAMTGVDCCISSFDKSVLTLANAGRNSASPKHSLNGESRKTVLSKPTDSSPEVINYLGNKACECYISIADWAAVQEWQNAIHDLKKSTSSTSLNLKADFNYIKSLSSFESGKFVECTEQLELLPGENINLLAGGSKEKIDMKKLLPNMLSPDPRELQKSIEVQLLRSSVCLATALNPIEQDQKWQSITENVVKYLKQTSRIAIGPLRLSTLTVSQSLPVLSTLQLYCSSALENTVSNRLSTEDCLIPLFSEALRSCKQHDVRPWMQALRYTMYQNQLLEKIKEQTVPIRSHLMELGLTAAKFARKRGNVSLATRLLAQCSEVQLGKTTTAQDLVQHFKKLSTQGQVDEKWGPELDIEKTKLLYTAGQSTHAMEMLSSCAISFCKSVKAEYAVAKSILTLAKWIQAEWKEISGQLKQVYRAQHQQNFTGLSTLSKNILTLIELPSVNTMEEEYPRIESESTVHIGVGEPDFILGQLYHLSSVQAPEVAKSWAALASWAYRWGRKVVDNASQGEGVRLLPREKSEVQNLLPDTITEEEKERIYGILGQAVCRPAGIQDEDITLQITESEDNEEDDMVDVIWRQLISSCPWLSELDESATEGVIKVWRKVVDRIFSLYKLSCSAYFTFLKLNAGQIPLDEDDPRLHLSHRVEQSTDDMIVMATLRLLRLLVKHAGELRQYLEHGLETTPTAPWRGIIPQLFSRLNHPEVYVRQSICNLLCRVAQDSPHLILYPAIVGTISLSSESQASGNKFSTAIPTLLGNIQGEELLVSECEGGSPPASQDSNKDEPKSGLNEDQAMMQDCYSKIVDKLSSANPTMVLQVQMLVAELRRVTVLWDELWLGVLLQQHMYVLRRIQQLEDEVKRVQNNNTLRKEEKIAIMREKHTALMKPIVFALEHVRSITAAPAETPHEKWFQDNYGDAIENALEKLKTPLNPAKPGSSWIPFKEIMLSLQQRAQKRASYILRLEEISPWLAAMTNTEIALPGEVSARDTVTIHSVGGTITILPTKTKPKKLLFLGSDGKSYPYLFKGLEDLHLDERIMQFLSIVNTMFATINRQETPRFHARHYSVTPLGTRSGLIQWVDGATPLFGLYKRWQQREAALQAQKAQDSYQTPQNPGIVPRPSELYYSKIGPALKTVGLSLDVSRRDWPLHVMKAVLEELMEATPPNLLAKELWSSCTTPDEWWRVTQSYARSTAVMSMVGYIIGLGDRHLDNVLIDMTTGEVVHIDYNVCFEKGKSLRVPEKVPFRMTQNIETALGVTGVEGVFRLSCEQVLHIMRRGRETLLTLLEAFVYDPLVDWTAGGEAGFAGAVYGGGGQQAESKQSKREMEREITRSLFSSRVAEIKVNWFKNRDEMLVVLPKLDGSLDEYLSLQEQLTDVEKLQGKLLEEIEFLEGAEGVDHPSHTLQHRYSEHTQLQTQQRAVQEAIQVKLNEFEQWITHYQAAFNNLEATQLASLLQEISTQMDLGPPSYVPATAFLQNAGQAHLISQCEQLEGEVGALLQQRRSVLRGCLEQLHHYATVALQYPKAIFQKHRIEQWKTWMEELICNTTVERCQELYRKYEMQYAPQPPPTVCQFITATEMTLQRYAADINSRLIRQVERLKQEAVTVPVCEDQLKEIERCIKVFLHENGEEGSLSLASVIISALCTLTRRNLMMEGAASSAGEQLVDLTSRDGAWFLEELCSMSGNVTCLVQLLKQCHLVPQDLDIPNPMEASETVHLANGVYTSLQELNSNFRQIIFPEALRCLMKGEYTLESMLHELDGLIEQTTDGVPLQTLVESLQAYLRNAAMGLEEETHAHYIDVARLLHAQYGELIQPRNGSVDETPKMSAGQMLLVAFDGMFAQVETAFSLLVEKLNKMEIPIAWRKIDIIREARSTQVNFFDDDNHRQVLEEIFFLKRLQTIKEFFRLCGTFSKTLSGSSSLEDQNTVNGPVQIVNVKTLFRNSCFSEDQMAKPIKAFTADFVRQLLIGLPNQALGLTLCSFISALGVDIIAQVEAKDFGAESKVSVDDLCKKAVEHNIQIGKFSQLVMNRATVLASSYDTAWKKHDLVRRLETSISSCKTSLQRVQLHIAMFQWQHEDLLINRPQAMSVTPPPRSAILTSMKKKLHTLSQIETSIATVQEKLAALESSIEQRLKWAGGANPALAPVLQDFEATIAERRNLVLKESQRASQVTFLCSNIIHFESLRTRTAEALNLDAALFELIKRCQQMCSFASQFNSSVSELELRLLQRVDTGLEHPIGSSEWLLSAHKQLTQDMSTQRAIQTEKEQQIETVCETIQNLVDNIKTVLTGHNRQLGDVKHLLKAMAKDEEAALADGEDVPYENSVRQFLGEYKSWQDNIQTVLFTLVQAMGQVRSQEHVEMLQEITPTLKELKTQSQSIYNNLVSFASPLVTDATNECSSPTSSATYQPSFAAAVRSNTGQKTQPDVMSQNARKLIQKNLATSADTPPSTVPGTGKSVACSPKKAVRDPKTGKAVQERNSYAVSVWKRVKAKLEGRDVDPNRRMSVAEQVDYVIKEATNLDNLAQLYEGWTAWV", "experiment": "Inhibition of SMG1 in human HeLa cells lysate at 10 uM pre incubated for 15 mins followed by ATP acyl phosphate probe addition and measured after 10 mins by LC-MS/MS analysis relative to control", "format": "subcellular", "conditions": "time 25.0 min"}, "[8]": {"target": "Phosphorylase b kinase gamma catalytic chain, liver/testis isoform (Homo sapiens, UniProt P15735)", "experiment": "Inhibition of PHKg2 in human HeLa cells lysate pre incubated for 15 mins followed by ADP acyl phosphate probe addition and measured after 10 mins by LC-MS/MS analysis", "format": "subcellular"}, "[9]": {"experiment": "Inhibition of MAP3K5/MAP3K6/MAP3K15 in human HeLa cells lysate at 50 uM pre incubated for 15 mins followed by ATP acyl phosphate probe addition and measured after 10 mins by LC-MS/MS analysis relative to control", "conditions": "25 min, condition cancer"}, "[10]": {"target": "Ribosomal protein S6 kinase alpha-3 (Homo sapiens, UniProt P51812)", "sequence (P51812 whole entry, the tested form may be a part)": "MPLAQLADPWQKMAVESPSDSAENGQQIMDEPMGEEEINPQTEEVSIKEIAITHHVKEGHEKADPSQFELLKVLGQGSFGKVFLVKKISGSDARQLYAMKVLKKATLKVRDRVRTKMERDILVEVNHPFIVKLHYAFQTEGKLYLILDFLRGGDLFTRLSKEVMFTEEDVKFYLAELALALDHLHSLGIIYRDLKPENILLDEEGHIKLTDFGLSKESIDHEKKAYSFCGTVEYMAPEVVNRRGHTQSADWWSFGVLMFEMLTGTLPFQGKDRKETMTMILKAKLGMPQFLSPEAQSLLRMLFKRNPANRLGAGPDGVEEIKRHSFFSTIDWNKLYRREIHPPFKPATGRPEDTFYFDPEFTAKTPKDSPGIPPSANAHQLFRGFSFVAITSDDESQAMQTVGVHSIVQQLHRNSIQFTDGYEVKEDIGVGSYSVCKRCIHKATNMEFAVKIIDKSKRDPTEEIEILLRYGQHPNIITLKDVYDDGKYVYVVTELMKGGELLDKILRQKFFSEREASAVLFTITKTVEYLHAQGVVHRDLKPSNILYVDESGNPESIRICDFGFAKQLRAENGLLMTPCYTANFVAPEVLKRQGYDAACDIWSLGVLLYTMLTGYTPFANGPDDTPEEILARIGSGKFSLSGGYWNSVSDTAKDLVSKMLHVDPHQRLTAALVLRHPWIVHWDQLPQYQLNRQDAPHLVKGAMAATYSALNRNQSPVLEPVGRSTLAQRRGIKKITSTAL", "experiment": "Inhibition of RSK2 domain 1 active form in human HeLa cells lysate at 2 uM pre incubated for 15 mins followed by ATP acyl phosphate probe addition and measured after 10 mins by LC-MS/MS analysis relative to control", "format": "subcellular", "conditions": "time 25.0 min"}, "[11]": {"target": "T2, Serine/threonine-protein kinase Nek9 (Homo sapiens) (UniProt Q8TD19)", "T2 sequence (whole entry)": "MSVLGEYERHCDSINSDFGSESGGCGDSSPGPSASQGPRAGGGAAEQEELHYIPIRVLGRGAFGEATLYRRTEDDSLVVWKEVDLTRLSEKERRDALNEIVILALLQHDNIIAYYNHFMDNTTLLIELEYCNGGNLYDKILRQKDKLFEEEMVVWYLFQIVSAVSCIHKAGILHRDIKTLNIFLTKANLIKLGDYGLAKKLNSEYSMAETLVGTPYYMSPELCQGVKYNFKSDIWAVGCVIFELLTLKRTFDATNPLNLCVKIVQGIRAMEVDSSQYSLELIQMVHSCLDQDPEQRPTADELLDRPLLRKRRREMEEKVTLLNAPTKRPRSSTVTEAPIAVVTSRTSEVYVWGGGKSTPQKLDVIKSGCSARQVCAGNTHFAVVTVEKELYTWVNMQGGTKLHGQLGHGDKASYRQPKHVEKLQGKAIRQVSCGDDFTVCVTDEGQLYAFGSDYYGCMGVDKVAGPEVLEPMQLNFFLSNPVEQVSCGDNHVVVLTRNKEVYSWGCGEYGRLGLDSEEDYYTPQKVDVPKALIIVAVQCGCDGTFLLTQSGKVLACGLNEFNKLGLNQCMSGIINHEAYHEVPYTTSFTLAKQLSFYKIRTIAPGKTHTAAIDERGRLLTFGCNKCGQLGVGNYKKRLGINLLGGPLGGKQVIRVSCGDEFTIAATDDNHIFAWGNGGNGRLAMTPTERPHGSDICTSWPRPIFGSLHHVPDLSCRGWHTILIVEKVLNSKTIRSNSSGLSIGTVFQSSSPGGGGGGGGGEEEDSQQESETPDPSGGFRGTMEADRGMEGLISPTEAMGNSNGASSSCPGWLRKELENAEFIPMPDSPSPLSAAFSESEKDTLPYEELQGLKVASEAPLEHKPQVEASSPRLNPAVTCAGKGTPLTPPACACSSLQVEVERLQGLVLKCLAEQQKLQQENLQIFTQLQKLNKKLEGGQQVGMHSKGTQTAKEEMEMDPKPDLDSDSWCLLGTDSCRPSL", "experiment": "Inhibition of NEK9 in human HeLa cells lysate at 2 uM pre incubated for 15 mins followed by ADP acyl phosphate probe addition and measured after 10 mins by LC-MS/MS analysis relative to control", "format": "subcellular", "conditions": "time 25.0 min"}, "[12]": {"target": "Aurora kinase A (Homo sapiens, UniProt O14965)", "sequence (O14965 whole entry)": "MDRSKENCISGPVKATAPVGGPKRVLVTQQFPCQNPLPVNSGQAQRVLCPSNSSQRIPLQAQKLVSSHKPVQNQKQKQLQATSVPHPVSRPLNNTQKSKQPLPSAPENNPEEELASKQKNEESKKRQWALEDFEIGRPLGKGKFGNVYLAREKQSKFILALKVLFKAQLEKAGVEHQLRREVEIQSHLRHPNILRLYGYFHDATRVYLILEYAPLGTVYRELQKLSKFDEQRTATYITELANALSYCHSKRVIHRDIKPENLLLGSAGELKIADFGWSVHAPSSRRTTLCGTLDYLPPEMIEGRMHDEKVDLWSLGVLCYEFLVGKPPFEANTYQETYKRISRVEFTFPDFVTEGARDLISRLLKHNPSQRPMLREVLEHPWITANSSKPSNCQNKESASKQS", "experiment": "Inhibition of AURA in human HeLa cells lysate pre incubated for 15 mins followed by ATP acyl phosphate probe addition and measured after 10 mins by LC-MS/MS analysis", "format": "subcellular", "outline": "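KiNativ-type profiling in HeLa lysate (5 mg/mL total protein). Lysate preincubated 15 min with inhibitor at 50, 10, 2, 0.8 or 0 μM, then ATP or ADP acylphosphate probe added (5 μM final) for 10 min. Reaction stopped with urea and analysed by targeted MS, using up to four fragment ions per kinase peptide-probe conjugate. % inhibition calculated against untreated lysate. Duplicate reactions.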"}}}
{"smiles": "CCOc1cc(N2CCC(O)CC2)ccc1Nc1ncc2c(n1)N(C)c1ccccc1C(=O)N2C", "values": [{"measurement": "inhibition", "setting": "[1]", "value": 5.4, "unit": "%"}, {"measurement": "IC50", "setting": "[2]", "value": "> 50", "unit": "µM"}, {"measurement": "inhibition at 10 µM", "setting": "[3]", "value": -7.8, "unit": "%"}, {"measurement": "inhibition", "setting": "[4]", "value": 7.7, "unit": "%"}, {"measurement": "inhibition", "setting": "[5]", "value": -2.6, "unit": "%"}, {"measurement": "inhibition at 10 µM", "setting": "[6]", "value": -11.1, "unit": "%"}, {"measurement": "inhibition", "setting": "[7]", "value": 3.9, "unit": "%"}, {"measurement": "IC50", "setting": "[8]", "value": "> 50", "unit": "µM"}, {"measurement": "inhibition at 50 µM", "setting": "[9]", "value": 2.5, "unit": "%"}, {"measurement": "inhibition", "setting": "[10]", "value": 8.2, "unit": "%"}, {"measurement": "inhibition", "setting": "[11]", "value": 0.3, "unit": "%"}, {"measurement": "IC50", "setting": "[12]", "value": "> 50", "unit": "µM"}]}
